Data reported in paper PMC6226116 (Clinical and Translational Science, 2018).
Read-outs that look alike come from different tables or passages of the source. Blank lines part the entries; values can stand above or below the compound they belong to.

Columns and labels:
[1] = assay type: in vivo, human
[2] = cited from earlier work
[3] = with tacrolimus; cited from earlier work
[4] = co‐administration of cyclosporine; cited from earlier work
P‐gp = details: LLC‐PK1‐P‐gp cell monolayers; cited from earlier work
[5] = cited from earlier work; remark: listed apart in the source
[6] = Cyclosporine and tacrolimus trough concentrations before the third dose; assay type: in vivo, human; details: tacrolimus 5 mg oral once daily, predose on day 3
Summary of the method: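 Healthy adult male volunteers (n=12) took each test compound orally once daily for 3 days in separate treatment periods (100 mg as soft gelatin capsules; 5 mg). They fasted from 10 h before to 2 h after dosing and avoided CYP-affecting medications. Blood was drawn immediately before the day-3 dose, processed by a certified clinical laboratory, and plasma concentrations were measured by validated LC-MS/MS.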

[7] = both, human, plasma, oral, 100 mg
[8] = in the presence of cyclosporine vs apixaban alone
[9] = in the presence of tacrolimus vs apixaban alone
[10] = co‐administration with ketoconazole, humans

- CL/F ([1]; apixaban 10 mg oral alone, arithmetic mean (SD) [minimum, maximum]): 5.8 L/h
- T max ([1]; apixaban with tacrolimus 5 mg daily for 3 days, median [minimum, maximum]): 2.5 [1, 4] h
- Vd/F [1, 7]: 45 L
- half-life [1, 7]: 6.8 h
- Tmax ([1]; both, human, plasma, po, 10 mg): 2.5 h
- Vd/F ([1]; both, human, plasma, po, 10 mg): 89 L
- half-life ([1]; both, human, plasma, po, 10 mg): 12.1 h
- GMR for apixaban AUC(0–tlast) [1, 8]: 120%
- GMR for apixaban AUC(0–∞) [1, 8]: 119%
- GMR for apixaban C max [1, 8]: 143%
- GMR for apixaban AUC(0–tlast) [1, 9]: 78%
- GMR for apixaban AUC(0–∞) [1, 9]: 77%
- GMR for apixaban C max [1, 9]: 87%
- increase in apixaban exposure ([1]; with cyclosporine co-administration): 20%
- decrease in apixaban exposure ([1]; with tacrolimus co-administration): 22%
Structure (SMILES): COc1ccc(-n2nc(C(N)=O)c3c2C(=O)N(c2ccc(N4CCCCC4=O)cc2)CC3)cc1 [Apixaban]
- increase in apixaban AUC ([2]; administration with diltiazem): 1.4 fold
- increase in apixaban C max ([2]; administration with diltiazem): 1.3 fold
- increase in apixaban AUC [2, 10]: twofold
- increase in apixaban C max [2, 10]: 1.6 fold

Structure (SMILES): CC(C)c1c(C(=O)Nc2ccccc2)c(-c2ccccc2)c(-c2ccc(F)cc2)n1CC[C@@H](O)C[C@@H](O)CC(=O)O [atorvastatin]
- impact on atorvastatin pharmacokinetics [3]: no impact

Structure (SMILES): COc1cc2c(c(OC)c1OC)-c1ccc(OC)c(=O)cc1[C@@H](NC(C)=O)CC2 [colchicine]
- increase in colchicine AUC(0–∞) [4]: 215%
- increase in colchicine C max [4]: 224%

Structure (SMILES): CC(=O)N1CCN(c2ccc(OCC3COC(Cn4ccnc4)(c4ccc(Cl)cc4Cl)O3)cc2)CC1 (stereo not shown) [ketoconazole]
- inhibition of apixaban efflux (P‐gp): extensively inhibited

Structure (SMILES): COc1ccc2c(O[C@@H]3C[C@H]4C(=O)N[C@]5(C(=O)NS(=O)(=O)C6CC6)C[C@H]5/C=C\CCCCN(C)C(=O)[C@@H]4C3)cc(-c3nc(C(C)C)cs3)nc2c1C [simeprevir]
- increase in AUC(0‐24) of simeprevir ([5]; with cyclosporine): 5.8 fold
- increase in C max of simeprevir ([5]; with cyclosporine): 4.7 fold
- increase in AUC(0‐24) of simeprevir ([5]; with tacrolimus): 85%
- increase in Cmax of simeprevir ([5]; with tacrolimus): 79%

- trough concentration, mean (SD) [6]: 3.8 (2.3) ng/mL
Structure (SMILES): C=CC[C@@H]1/C=C(\C)C[C@H](C)C[C@H](OC)[C@H]2O[C@@](O)(C(=O)C(=O)N3CCCC[C@H]3C(=O)O[C@H](/C(C)=C/[C@@H]3CC[C@@H](O)[C@H](OC)C3)[C@H](C)[C@@H](O)CC1=O)[C@H](C)C[C@@H]2OC [tacrolimus]
